Screening results (PubChem BioAssay)
Rad51 HR inh = Rad51 (human) homologous recombination inhibition; Q06609; hRad51 DNA strand exchange, fluorescence dequenching; inhibition, % at 10 µM; actives 0.085% (n = 200,000);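 active means inhibition above 40% at the single screening dose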;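 further: 0% = DMSO control wells and 100% = blanks with heterologous ssDNA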
Target sequence (Q06609 whole entry, looked up): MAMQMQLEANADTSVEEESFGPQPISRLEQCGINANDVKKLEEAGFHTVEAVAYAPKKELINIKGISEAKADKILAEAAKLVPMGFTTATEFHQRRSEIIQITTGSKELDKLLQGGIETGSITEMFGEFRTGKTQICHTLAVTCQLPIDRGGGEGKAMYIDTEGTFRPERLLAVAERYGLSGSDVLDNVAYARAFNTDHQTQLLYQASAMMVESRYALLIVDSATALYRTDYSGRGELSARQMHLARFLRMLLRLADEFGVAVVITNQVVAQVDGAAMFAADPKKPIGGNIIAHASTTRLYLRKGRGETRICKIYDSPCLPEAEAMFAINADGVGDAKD
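Material: hRad51 filaments on single-stranded DNA; Reagent: Donor/quencher-labelled 47-bp dsDNA substrate; Compound: 10 µM final, single point; Schedule: 37 °C 15-min filament assembly, 30-min compound preincubation, 15-min exchange; Technique: FRET fluorescence, excitation 485 nm, emission 520 nm; Benchmarks: control wells and blank wells on each plate.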
SKKanGAS inh = blocks kanamycin growth of S. pyogenes SKKanGAS strain. inhibition, % at 7.5 µM. actives 1.3% (n = 300,000). AID 1662. BacTiter-Glo, 6 h;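 active means mean replicate score, as percent of positive control median, at least 50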;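 further: strain carries kanamycin resistance gene driven by streptokinase promoter and grows in 40 µg/ml kanamycin; loss of luminescence reflects streptokinase promoter inhibition or plain growth inhibition; 0% = median of DMSO wells and 100% = positive control at its reference dose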
Autophagy mod = alters autophagy in cells | MEF GFP-LC3 puncta imaging; test concentration mostly 10 µM | calls only at 10 µM (by protocol) | actives 0.98% (n = 190,000) | AID 463193;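 active means percentage of spot-positive cells more than 3 SD above its plate mean, without a fluorescence outlier flag or 80% toxicity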;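 further: spot-positive cell cutoff set from DMSO-treated cells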
Ins promoter up = MIN6 insulin promoter up-regulation. MIN6 insulin promoter-GFP reporter, high-content imaging; stronger effect = higher value. z-score at 5 µM. actives 0.3% (n = 190,000). AID 1625;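 active means z-score above 3 at 5 µM with at least 500 cells counted in the well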
Cl transport mod = modulates chloride dependent transport by human KCC2; Q9H2X9; KCC2 cells, thallium flux FluoZin-2 fluorescence; B-score of Tl+ flux slope (higher = more flux/activation; lower = inhibition) at 10 µM; actives 2.2% (n = 190,000); AID 1456;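 active means thallium flux slope and its plate-corrected score both differing from the plate sample mean at a set confidence after two filtering rounds, in either direction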;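 further: slope of fluorescence scaled to starting intensity during 10 to 20 s after thallium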
WT yeast gro inh = growth inhibition of WT yeast, mitochondrial fusion screen | actives 2.1% (n = 190,000) | AID 1362 | inhibition, % at 10 µM | mitochondrial fusion phenotypic screen, WT strain; in the data active means inhibition above about 58%; tested in S. cerevisiae
* marks the source's active call; other numbers are inactive results; i = inactive; ? = inconclusive; / = no result shown; + = active, no number. A selection: hits, their analogues and other compounds. The true share with any hit is near 4.2%.

SMILES	Rad51 HR inh	SKKanGAS inh	Autophagy mod	Ins promoter up	Cl transport mod	WT yeast gro inh
CC(O)CNc1nc2ccccc2n1CC(=O)N1CCN(Cc2ccccc2)CC1 (stereo not drawn)	1.7	6.4	i	-0.53	-0.223	-3.2
N#Cc1c(-c2ccccc2)nc(SCC(=O)N2c3ccccc3Sc3ccccc32)[nH]c1=O	/	73.4*	/	0.09	-3.64	/
Cc1ccc(NC(=O)Cn2nnc(-c3ccccc3NC(=O)c3cccs3)n2)cc1	5.9	31.2	+	0.1	0.647	9.6
CC(C)/C(=N\NS(=O)(=O)c1ccc(Br)cc1)c1cccs1	0.3	14.1	i	0.85	0.0409	28.8
Cc1nc2ccc(S(=O)(=O)Nc3cccc(-c4nc5cccnc5s4)c3)cc2s1	0.3	23.6	i	-0.29	-0.611	71.5*
Cc1ccccc1CNC(=O)C(=O)NCC1OCCCN1S(=O)(=O)c1cccs1 (stereo not drawn)	/	-1.7	/	/	/	/
O=C1CC(N2CCC(c3nc4ccccc4[nH]3)CC2)C(=O)N1Cc1ccccc1 (stereo not drawn)	10.8	-1.8	i	0.06	0.802	0.8
O=C(NC(CO)C(O)c1ccc([N+](=O)[O-])cc1)C(Cl)Cl (stereo not drawn)	-3.2	103.6*	i	-0.92	-0.178	17.7
CCNC(=S)NNC(=O)c1cc(-c2ccc(OCC)cc2)nc2ccccc12	11.4	43.3	i	0.21	0.169	65.9*
Cc1ccc2c(c1)=C(c1sc(N(C)c3ccc(O)cc3)nc1O)C(=O)N=2	/	80.3*	/	/	/	/
CCOC(=O)CCCC(=O)N1CCOCCOCCOCC1	-13.9	-1.2	/	0.54	-0.244	/
COc1ccc(OCCn2cc(/C=N/NC(=O)c3ccncc3)c3ccccc32)cc1	-0.5	-10.1	i	-0.47	-0.799	5.7
COc1ccc2c(C)cc(SC3CCOC3=O)nc2c1 (stereo not drawn)	23.6	-7.1	i	/	-0.131	-6.6
CCN(CC)C(=O)C1CC(=O)N(c2ccc(F)c(Cl)c2)C1 (stereo not drawn)	-1.5	-6.2	i	0.23	0.295	59.1*
Cc1cccc(C)c1-n1c(C)nn(Cc2ccc([N+](=O)[O-])cc2)c1=O	18.9	1.2	i	1.51	0.974	0.9
CCC(C)(C)c1ccc(Oc2ccc(N)cc2)cc1	-7.4	10.6	i	-0.14	0.366	89.2*
Cc1ccc(/C=C/C(=O)c2ccc([N+](=O)[O-])o2)cc1	/	66.8*	/	/	/	/
COC(=O)NCC(c1cccnc1)N1CCOCC1 (stereo not drawn)	2.3	-3.6	/	0.9	0.24	8.3
CSc1nc(Oc2ccc3ccccc3c2)c2sccc2n1	0.4	54.4*	i	-0.18	/	37.2
CCn1cc(C(=O)O)c(=O)c2cc(F)c(N/N=C/c3ccccc3[N+](=O)[O-])cc21	11.2	79.4*	i	-0.29	-1.54	9.3
Cn1cccc1/C=N/n1c(-c2ccco2)n[nH]c1=S	-0.2	-2.5	i	-0.36	0.0915	-12.9
C=CCN1C(=O)c2cccc3c(N4CCCCC4)ccc(c23)C1=O	i	8.4	i	/	0.422	-9.6
Cc1cc(C)c2nc3nc(C)c(C)cc3c(N)c2c1	/	-16.9	i	-0.82	-1.29	33.0
COc1ccc(S(=O)(=O)N2CCOC2CNC(=O)C(=O)NCc2ccc3c(c2)OCO3)cc1 (stereo not drawn)	/	2.3	/	/	/	/
CCCCC(OC(=O)CN1C(=O)COc2ccccc21)C(=O)NC1CCCCC1 (stereo not drawn)	/	5.2	/	/	/	/
SMILES	Rad51 HR inh	SKKanGAS inh	Autophagy mod	Ins promoter up	Cl transport mod	WT yeast gro inh
COc1cccc(/C=C2/SC(=S)N(CC(=O)NNC(=O)c3ccccc3O)C2=O)c1	/	98.2*	/	/	/	/
O=c1c2ccccc2oc2cc(-c3ccc4[nH]ccc4c3)ccc12	-2.9	57.2*	/	/	/	/
Nc1ccc(C(=O)N/N=C\c2ccc(OC(=O)c3ccccc3Cl)cc2)cc1	/	0.8	/	/	/	/
Cc1cc(C)nc(N/N=C/c2cn[nH]c2-c2ccc(F)cc2)n1	/	4.1	/	-0.87	-0.276	/
Cc1ccccc1OCCNc1cc(N2CC(C)NC(C)C2)ccc1[N+](=O)[O-] (stereo not drawn)	-2.9	6.7	+	-1.13	-0.00404	86.6*
COc1ccc(CN(C(=O)c2oc3cc(C)ccc3c2C)C2CCS(=O)(=O)C2)cc1OC (stereo not drawn)	/	-4.3	/	/	/	/
CCCCOc1ccc(C2C(=O)N(C3CCCCC3)CC(=O)N2CC2CCCO2)cc1 (stereo not drawn)	/	4.4	i	-0.43	0.901	7.2
Cc1ccc(C=C2C(Cl)=C(Cl)C(Cl)=C2Cl)cc1	-3.1	77.6*	/	-0.97	0.00138	/
CCCCC(CCC(=O)O)(C(=O)OCC)c1csc(Nc2ccc(OCC)cc2)n1 (stereo not drawn)	-16.9	-9.8	/	/	-4.11	/
O=C1CCCN1CCCNS(=O)(=O)c1ccc(F)cc1F	/	-1.3	/	-0.01	0.739	/
CC(C)C[C@H](NC(=O)c1[nH]cnc1C(=O)N[C@H](C)c1ccccc1)C(=O)OC(C)(C)C	5.1	57.4*	i	-0.82	0.0114	42.5
O=C(Nc1cccnc1)Nc1cc(Cl)cc(Cl)c1	-6.2	?	i	-0.71	-0.113	77.4*
CSc1cccc(-c2nnc(NC(=O)c3cccc(N4C(=O)CCC4=O)c3)o2)c1	/	85.0*	/	/	/	/
CCC(=O)NC(=S)NNC(=O)c1ccc(O)cc1	/	13.5	i	1.07	0.653	-6.5
O=c1c2ccccc2oc2cc(C#Cc3ccccn3)ccc12	-2.1	5.8	/	/	/	/
O=C(Nc1nnc(-c2cccs2)o1)c1ccco1	-3.4	-0.7	i	-0.58	-0.0363	-6.9
CC(C)N1C(=O)/C(=C\c2nc3ccccc3c(=O)n2-c2ccccc2)c2ccccc21	-12.1	2.1	i	-1.37	-0.813	83.6*
Cn1ncc2c(Nc3cccc(Cl)c3)nc(Nc3cccc(Cl)c3)nc21	6.4	100.0*	/	-0.59	0.992	/
CC(NC(=O)[C@H](C)N1C(=O)N2CCc3c([nH]c4ccccc34)[C@@]2(C)C1=O)c1ccccc1 (stereo partly drawn)	/	5.7	/	/	/	/
O=C(Nc1ccc(F)cc1)Nc1ccc([N+](=O)[O-])cn1	18.5	-5.9	+	-0.17	-0.133	18.1
CC12CCCCC1N(O)C(=O)C(=O)N2O (stereo not drawn)	0.8	10.8	i	/	0.0455	3.1
CC1(C(=O)OCC(=O)Nc2nnc(-c3ccccc3)o2)CC1(Cl)Cl (stereo not drawn)	/	73.2*	/	/	/	/
Cc1cc(C)c(C#N)c(N2CCN(Cc3ccc4c(c3)OCO4)CC2)n1	-6.3	11.3	i	-0.36	/	1.9
COc1ccc(/C=N/NC(=O)CCNc2n[nH]c(=O)[nH]c2=O)c(OC)c1	-6.2	-5.0	+	1.29	-0.0491	-16.9
Cc1ccc(N2CC(C(=O)Nc3nccs3)CC2=O)cc1Cl (stereo not drawn)	-4.9	3.9	+	/	/	-3.5
Nc1ccccc1-n1cccc1	-3.6	37.0	/	-0.24	-0.412	/
CCOC(=O)c1ccc(NC(=O)c2nn(C)cc2Br)cc1	-8.2	-2.9	i	1.52	/	8.5
Cc1cc(=O)c2ccc3ccccc3c2[nH]1	/	-27.3	i	/	-0.0267	4.0
Fc1ccc2c(c1)/C(=N/Nc1ccccn1)CCS2	-0.7	19.0	i	-0.61	-0.508	68.2*
